Consider 10 compounds from ChEMBL document CHEMBL1129396, “2-amino-4-oxo-5-substituted-pyrrolo[2,3-d]pyrimidines as nonclassical antifolate inhibitors of thymidylate synthase” (J Med Chem, 1996).

Bounds are passed on as bounds.

As a reminder, the EC50 is the concentration at which the effect is half-maximal. Lower therefore signals higher potency in that assay. A word on the IC50: it is the concentration that gives 50% inhibition. Read a high IC50 as weaker potency in that assay. By inhibition is commonly meant the percentage by which the read-out fell short of the control. A low value points to a response near the control.

Test [1] relates to Squamous carcinoma cell line. Nature of the test: Growth inhibition of the FaDu Human Squamous Cell carcinoma cell line. In kind it is functional, cell-based.
Test [2] deals with Thymidylate synthase (Homo sapiens, UniProt P04818). Put plainly: The inhibitory concentration of compound was evaluated on Human Thymidylate synthase.
Thymidylate synthase (Homo sapiens, UniProt P04818), sequence (P04818 whole entry): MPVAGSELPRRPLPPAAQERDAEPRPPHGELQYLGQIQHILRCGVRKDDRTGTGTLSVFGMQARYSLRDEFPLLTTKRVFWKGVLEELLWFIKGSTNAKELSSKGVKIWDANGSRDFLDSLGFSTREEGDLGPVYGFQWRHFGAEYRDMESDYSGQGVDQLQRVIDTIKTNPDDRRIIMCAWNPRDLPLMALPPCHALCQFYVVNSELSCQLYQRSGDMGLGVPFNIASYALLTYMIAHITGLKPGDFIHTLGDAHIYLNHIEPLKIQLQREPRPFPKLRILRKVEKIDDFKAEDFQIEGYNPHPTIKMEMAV
Test [3] addresses Thymidylate synthase (Escherichia coli, UniProt C3SWJ7). Put plainly: The inhibitory concentration of compound was evaluated on Escherichia coli Thymidylate synthase.
Test [4] concerns the target T1, Thymidylate synthase (Lactobacillus casei, UniProt P00469).
T1 sequence (P00469 whole entry): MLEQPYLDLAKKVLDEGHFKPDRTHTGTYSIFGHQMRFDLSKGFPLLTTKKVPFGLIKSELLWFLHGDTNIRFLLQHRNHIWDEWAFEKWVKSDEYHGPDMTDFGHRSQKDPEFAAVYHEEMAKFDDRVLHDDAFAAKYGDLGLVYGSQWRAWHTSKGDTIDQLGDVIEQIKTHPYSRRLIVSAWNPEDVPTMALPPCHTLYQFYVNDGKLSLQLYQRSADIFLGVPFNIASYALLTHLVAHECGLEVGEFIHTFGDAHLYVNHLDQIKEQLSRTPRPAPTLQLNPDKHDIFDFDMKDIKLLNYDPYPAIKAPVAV
Nature of the test: The inhibitory concentration of compound was evaluated on Lactobacillus casei Thymidylate synthase. Set-up: species or system Lacticaseibacillus casei.

Test [5] deals with Thymidylate synthase (Escherichia coli) (UniProt C3SWJ7). Put plainly: Percent inhibition of Thymidylate synthase in Escherichia coli. The following applies: concentration not given here.
Thymidylate synthase (Escherichia coli), sequence (C3SWJ7 1-264): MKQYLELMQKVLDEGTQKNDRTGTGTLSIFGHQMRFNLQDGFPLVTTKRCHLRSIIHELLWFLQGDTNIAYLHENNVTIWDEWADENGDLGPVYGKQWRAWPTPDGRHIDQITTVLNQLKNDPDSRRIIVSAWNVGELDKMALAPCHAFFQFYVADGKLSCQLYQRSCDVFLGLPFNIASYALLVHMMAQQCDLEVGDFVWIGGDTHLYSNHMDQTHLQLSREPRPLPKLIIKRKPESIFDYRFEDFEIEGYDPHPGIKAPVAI
The target in test [6] is T2, Thymidylate synthase (Lactobacillus casei) (UniProt P00469).
T2 sequence (whole entry): T1 sequence (P00469 whole entry)
Nature of the test: Percent inhibition of Thymidylate synthase in Lactobacillus casei. The conditions noted are these: Lacticaseibacillus casei; concentration not given here.

In test [7] the target is T3, Dihydrofolate reductase (Rattus norvegicus, UniProt Q920D2).
T3 sequence (Q920D2 whole entry): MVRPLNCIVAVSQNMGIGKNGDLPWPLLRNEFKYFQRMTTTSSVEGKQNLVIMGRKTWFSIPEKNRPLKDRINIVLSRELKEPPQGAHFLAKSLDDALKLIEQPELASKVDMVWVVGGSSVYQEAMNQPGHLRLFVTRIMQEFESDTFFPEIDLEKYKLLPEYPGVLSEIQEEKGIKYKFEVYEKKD
Put plainly: The inhibitory concentration of compound against Dihydrofolate reductases on rat liver. In a few lines:
(§1)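 Run at 37 °C with 90 µM dihydrofolic acid as substrate and 119 µM NADPH as cofactor, in the presence of 150 mM KCl.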

Test [8] deals with T4, Bifunctional dihydrofolate reductase-thymidylate synthase (Toxoplasma gondii, UniProt Q07422).
T4 sequence (Q07422 whole entry): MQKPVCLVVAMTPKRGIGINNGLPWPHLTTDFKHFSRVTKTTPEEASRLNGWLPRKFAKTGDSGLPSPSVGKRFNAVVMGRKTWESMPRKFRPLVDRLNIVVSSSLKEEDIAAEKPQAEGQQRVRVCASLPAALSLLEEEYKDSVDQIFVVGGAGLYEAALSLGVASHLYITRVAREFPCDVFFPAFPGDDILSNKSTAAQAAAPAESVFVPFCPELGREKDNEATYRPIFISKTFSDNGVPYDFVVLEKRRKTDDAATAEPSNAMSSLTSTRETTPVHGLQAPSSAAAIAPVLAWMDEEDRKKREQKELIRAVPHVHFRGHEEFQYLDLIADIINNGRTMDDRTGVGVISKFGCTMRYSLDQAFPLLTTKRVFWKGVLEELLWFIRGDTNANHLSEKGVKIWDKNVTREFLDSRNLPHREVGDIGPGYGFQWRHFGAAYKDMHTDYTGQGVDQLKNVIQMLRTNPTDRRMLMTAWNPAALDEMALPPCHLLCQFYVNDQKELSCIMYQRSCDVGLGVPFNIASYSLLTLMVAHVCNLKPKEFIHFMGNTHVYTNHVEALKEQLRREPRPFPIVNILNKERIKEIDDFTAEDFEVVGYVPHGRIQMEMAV
Put plainly: The inhibitory concentration of compound against Dihydrofolate reductases on Toxoplasma gondii. In short, it runs like this:
as §1

In test [9] the target is T3, Dihydrofolate reductase. Put plainly: The inhibitory concentration of compound against Dihydrofolate reductases on rat liver (rl). It counts as tissue-based. In a few lines: as §1

Thymidylate synthase (Escherichia coli, UniProt C3SWJ7), sequence (C3SWJ7 whole entry): as the sequence (C3SWJ7 1-264) above

Compound `CN(Cc1ccc(S(=O)(=O)N2CCOCC2)cc1)c1ccc2c3c(cccc13)C(N)=N2` showed an EC50 in test [1] of 1 µM.
For `Cc1[nH]c2nc(N)nc(O)c2c1Sc1ccccc1`, the IC50 against Thymidylate synthase [2] was 30 µM; against Thymidylate synthase [3], over 30 µM; at Thymidylate synthase [4], over 30 µM. In [1], this compound showed an EC50 of over 10 µM. The compound further displayed an inhibition in test [5] of 30%.
Consider `Cc1[nH]c2nc(N)nc(O)c2c1Sc1ccc2ccccc2c1`, for which the inhibition in [5] came out at 36%; in [6], 32%.
As for `Cc1[nH]c2nc(N)[nH]c(=O)c2c1Sc1ccc([N+](=O)[O-])cc1`, the IC50 against Dihydrofolate reductase [7] was determined as 7470 µM; in [8], 244 µM. For the same compound, a half-maximal response in test [1] (EC50) required 1.5 µM.
With `Cc1[nH]c2nc(N)nc(O)c2c1Sc1ccncc1`, the IC50 was 0.34 µM against Thymidylate synthase [2], over 29 µM on Thymidylate synthase [3] and 100 µM on Thymidylate synthase [4].
Consider `Cc1[nH]c2nc(N)nc(O)c2c1Sc1ccc(Cl)cc1`, for which the figures for the IC50 (against Dihydrofolate reductase [9]; in test [8]) were 24.6 µM and 3.1 µM, respectively. The response in [1] was half-maximal at 6.7 µM (EC50).
In the case of `Cc1[nH]c2nc(N)[nH]c(=O)c2c1Sc1ccc2ccccc2c1`, the IC50 against Thymidylate synthase [2] is 2 µM; at Thymidylate synthase [3], over 25 µM; at Thymidylate synthase [4], over 25 µM.
On to `COc1ccc(Sc2c(C)[nH]c3nc(N)[nH]c(=O)c23)cc1OC`, for which the figures for the IC50 (against Dihydrofolate reductase [7]; in [8]) were over 21 µM and 20 µM, respectively.
The like results for `Cc1[nH]c2nc(N)[nH]c(=O)c2c1Sc1ccc(Cl)c(Cl)c1` were, in that order, over 20 µM and 11.7 µM.
For `COc1ccc(Sc2c(C)[nH]c3nc(N)nc(O)c23)cc1OC`, the EC50 in test [1] was over 10 µM. Besides, in test [5], the inhibition came to 30%.
